In ChEMBL document CHEMBL4196006, “Aryl thiosemicarbazones for the treatment of trypanosomatidic infections” (Eur J Med Chem, 2018):
Active and inactive are the calls of the source. The calls are words filed in the database; no cut-off is given here.

Assays:
[1] = tested on: Trypanosoma brucei; test: Potentiation of methotrexate-induced antitrypanosomal activity against Trypanosoma brucei Lister 427 bloodstream form at 10 uM after 72 hrs by resazurin dye-based assay relative to control; type: functional
[2] = Cytotoxicity against human 786-O cells assessed as inhibition of mitochondrial viability at 10 uM after 6 hrs by CMXRos staining based assay relative to control; type: cell-based, 786-0; conditions: read-out: INH
Summary of the method: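 Mitochondrial toxicity monitored by MitoTracker Red CMXRos uptake and high-content imaging; compound at 10 μM, triplicate.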

[3] = molecular target: T1, CYP1A2 (Homo sapiens, UniProt P05177); test: Inhibition of human microsomal CYP1A2 expressed in baculovirus infected BTI-TN-5B1-4 cells at 10 uM incubated for 30 mins by luciferase assay relative to control; type: ADME
T1 sequence (P05177 whole entry): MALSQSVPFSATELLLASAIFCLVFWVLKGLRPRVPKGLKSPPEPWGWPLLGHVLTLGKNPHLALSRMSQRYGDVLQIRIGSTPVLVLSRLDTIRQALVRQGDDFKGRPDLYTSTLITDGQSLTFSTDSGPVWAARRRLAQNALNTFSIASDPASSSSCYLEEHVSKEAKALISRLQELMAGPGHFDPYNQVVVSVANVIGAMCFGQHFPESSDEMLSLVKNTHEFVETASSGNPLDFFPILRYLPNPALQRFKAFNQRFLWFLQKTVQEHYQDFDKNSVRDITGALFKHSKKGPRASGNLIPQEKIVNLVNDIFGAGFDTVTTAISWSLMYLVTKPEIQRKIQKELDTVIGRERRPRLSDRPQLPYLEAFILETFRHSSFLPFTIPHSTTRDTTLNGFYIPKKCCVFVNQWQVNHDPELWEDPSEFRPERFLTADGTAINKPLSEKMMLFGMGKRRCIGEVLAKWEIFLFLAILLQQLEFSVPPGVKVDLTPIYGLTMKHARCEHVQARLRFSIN
Summary of the method: (§1)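 CYP1A2, 2C9, 2C19, 2D6 and 3A4 in microsomes from baculovirus-infected insect cells, each with a P450-Glo luminogenic substrate. Inhibition read as loss of light; single-point at 10 μM, triplicate.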

[4] = tested on: Trypanosoma cruzi; test: Antitrypanosomal activity against Trypanosoma cruzi amastigote form infected in human U2OS cells assessed as parasite growth inhibition at 50 uM after 72 hrs relative to control; type: functional; conditions: for inhibition of growth at 50 µM: read-out: GI
Summary of the method: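 U2OS monolayers grown for 24 h, then infected with tissue-derived trypomastigotes of T. cruzi Y strain. Compounds were added 24 h after infection at 50 μM (single-point) or in dose-response, with 72 h exposure. Plates were fixed, stained and analysed by high-content imaging; activity was normalized to infected and non-infected controls. Means of at least two experiments; benznidazole as reference.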

[5] = molecular target: T2, Pteridine reductase 1 (Leishmania major) (UniProt Q01782); test: Inhibition of Leishmania major PTR1 at 50 uM using H2B as substrate in presence of NADPH by photometric analysis relative to control
T2 sequence (whole entry): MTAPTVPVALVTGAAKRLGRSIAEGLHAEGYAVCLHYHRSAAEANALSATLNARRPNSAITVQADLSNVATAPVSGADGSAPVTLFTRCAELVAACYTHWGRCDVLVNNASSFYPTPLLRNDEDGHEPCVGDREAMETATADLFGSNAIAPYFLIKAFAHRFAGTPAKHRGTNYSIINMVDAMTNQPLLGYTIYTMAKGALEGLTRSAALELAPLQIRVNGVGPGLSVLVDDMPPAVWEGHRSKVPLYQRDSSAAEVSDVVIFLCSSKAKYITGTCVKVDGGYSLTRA

[6] = Cytotoxicity against human THP1 cells assessed as viable cells at 100 uM after 72 hrs by MTT assay relative to control; type: cell-based, THP-1; conditions: read-out: Activity
Summary of the method: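 THP-1-derived macrophages exposed to compounds for 72 h, tested at 100 μM or in dose-response; viability read by MTT colorimetric assay.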

[7] = tested on: Trypanosoma brucei; test: Antitrypanosomal activity against Trypanosoma brucei Lister 427 bloodstream form at 10 uM after 72 hrs by resazurin dye-based assay relative to control; type: functional
[8] = molecular target: CYP3A4 (Homo sapiens, UniProt P08684); test: Inhibition of human microsomal CYP3A4 expressed in baculovirus infected BTI-TN-5B1-4 cells at 10 uM incubated for 30 mins by luciferase assay relative to control; type: ADME; summary of the method: as §1
CYP3A4, sequence (P08684 whole entry): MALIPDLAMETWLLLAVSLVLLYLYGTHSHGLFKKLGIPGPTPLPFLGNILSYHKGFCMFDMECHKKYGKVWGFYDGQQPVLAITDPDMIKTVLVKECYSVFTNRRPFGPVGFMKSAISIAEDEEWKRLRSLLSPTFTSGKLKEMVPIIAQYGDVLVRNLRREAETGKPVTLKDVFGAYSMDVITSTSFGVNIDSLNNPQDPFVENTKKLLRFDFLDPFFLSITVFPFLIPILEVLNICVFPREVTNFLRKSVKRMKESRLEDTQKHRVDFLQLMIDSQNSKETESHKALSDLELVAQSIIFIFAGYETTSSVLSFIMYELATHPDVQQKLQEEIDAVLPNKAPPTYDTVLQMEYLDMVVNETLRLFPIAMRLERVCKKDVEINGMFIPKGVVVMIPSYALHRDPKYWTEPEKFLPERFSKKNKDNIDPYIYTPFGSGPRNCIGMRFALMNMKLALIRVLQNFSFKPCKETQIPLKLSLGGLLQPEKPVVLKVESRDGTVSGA

[9] = molecular target: CYP2C19 (Homo sapiens, UniProt P33261); test: Inhibition of human microsomal CYP2C19 expressed in baculovirus infected BTI-TN-5B1-4 cells at 10 uM incubated for 30 mins by luciferase assay relative to control; type: ADME; summary of the method: as §1
CYP2C19, sequence (P33261 whole entry): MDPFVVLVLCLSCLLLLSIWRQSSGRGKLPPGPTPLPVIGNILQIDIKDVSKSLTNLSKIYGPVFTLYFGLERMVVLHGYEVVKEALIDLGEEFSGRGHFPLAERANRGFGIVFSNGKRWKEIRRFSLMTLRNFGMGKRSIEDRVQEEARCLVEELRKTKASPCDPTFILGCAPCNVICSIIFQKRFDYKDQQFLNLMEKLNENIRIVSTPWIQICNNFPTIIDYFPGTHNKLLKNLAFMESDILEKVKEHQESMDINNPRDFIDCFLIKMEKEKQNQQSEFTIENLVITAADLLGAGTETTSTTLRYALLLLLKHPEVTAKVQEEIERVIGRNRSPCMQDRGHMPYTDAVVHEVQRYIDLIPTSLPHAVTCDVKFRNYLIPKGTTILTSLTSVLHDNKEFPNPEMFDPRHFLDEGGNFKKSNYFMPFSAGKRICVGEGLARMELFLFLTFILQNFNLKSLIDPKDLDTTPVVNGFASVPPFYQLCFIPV

[10] = Cytotoxicity against human U2OS cells assessed as viable cells at 50 uM after 72 hrs by MTT assay relative to control; type: cell-based; conditions: read-out: Activity
[11] = tested on: Leishmania infantum; test: Antileishmanial activity against Leishmania infantum amastigote form assessed as parasite growth inhibition at 50 uM after 72 hrs by steady-Glo reagent based assay relative to control; type: functional; conditions: read-out: GI
Summary of the method: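 Intramacrophage L. infantum amastigotes in THP-1-derived macrophages, tested at 50 μM or in dose-response. Plates held 72 h at 37 °C, 5% CO2. Medium was replaced by PBS, macrophages lysed, and parasites read by Steady-Glo luminescence. High-content imaging gave host cell number, infection ratio (infected/total cells) and parasites per infected cell. Values are means of at least two independent experiments.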

[12] = Cytotoxicity against human A549 cells assessed as growth inhibition at 10 uM after 48 hrs by CellTiter-Glo assay relative to control; values are per cent of control; conditions: A549 cells
[13] = molecular target: T3, Pteridine reductase, putative (Trypanosoma brucei) (UniProt Q581W1); test: Inhibition of Trypanosoma brucei PTR1 at 50 uM using H2B as substrate in presence of NADPH by photometric analysis relative to control
T3 sequence (whole entry): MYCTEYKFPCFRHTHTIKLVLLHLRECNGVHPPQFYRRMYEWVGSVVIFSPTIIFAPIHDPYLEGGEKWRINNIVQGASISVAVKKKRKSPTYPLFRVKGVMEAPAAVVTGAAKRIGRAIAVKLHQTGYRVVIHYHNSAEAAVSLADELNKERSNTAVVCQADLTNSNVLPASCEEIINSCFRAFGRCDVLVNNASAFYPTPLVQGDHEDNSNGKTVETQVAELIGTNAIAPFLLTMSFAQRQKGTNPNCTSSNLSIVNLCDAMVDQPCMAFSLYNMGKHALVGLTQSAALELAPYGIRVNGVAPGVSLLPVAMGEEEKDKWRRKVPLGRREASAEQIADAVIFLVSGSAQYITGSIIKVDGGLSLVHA

[14] = Cytotoxicity against human WI38 cells assessed as growth inhibition at 10 uM after 48 hrs by CellTiter-Glo assay relative to control; values are per cent of control; conditions: WI38 cells
[15] = molecular target: Aurora kinase B (Homo sapiens, UniProt Q96GD4); test: Inhibition of recombinant full-length human aurora B kinase expressed in baculovirus system at 10 uM using MBP as substrate incubated for 45 mins by ADP-glo kinase assay; conditions: probe MBP
Aurora kinase B, sequence (Q96GD4 whole entry): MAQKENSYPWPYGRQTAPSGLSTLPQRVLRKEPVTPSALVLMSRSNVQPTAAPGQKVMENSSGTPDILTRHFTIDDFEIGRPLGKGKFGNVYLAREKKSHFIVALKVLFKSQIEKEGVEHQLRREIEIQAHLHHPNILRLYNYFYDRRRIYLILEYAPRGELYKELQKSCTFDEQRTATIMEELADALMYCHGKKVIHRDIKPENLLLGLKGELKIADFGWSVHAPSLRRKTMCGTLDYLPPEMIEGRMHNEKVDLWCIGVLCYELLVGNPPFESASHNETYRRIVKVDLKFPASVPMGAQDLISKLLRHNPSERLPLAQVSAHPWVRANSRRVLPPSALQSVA
Summary of the method: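 Aurora B activity measured as ADP formation via coupled luciferase ADP-Glo luminescence; single-point at 10 μM, triplicate.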

[16] = molecular target: CYP2C9 (Homo sapiens, UniProt P11712); test: Inhibition of human microsomal CYP2C9 expressed in baculovirus infected BTI-TN-5B1-4 cells at 10 uM incubated for 30 mins by luciferase assay relative to control; type: ADME; summary of the method: as §1
CYP2C9, sequence (P11712 whole entry): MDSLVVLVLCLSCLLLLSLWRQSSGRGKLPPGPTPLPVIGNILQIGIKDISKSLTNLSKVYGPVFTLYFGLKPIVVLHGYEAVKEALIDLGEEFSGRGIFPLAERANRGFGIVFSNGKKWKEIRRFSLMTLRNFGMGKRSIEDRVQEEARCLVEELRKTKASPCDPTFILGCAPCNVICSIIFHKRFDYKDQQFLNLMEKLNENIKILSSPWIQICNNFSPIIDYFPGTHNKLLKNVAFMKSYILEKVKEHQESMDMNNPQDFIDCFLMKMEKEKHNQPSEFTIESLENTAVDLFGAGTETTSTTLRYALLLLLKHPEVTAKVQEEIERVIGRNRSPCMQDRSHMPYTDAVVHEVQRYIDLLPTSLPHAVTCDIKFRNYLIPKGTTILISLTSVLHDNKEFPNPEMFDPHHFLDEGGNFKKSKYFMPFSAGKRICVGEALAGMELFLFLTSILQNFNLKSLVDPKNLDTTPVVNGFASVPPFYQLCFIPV

[17] = tested on: Trypanosoma brucei; test: Potentiation of methotrexate-induced antitrypanosomal activity against Trypanosoma brucei Lister 427 bloodstream form at 10 uM after 72 hrs by resazurin dye-based assay; type: functional
[18] = molecular target: hERG (KCNH2) (Homo sapiens, UniProt Q12809); test: Inhibition of human ERG at 10 uM incubated for 2 hrs by fluorescence polarisation assay relative to control
hERG (KCNH2), sequence (Q12809 whole entry): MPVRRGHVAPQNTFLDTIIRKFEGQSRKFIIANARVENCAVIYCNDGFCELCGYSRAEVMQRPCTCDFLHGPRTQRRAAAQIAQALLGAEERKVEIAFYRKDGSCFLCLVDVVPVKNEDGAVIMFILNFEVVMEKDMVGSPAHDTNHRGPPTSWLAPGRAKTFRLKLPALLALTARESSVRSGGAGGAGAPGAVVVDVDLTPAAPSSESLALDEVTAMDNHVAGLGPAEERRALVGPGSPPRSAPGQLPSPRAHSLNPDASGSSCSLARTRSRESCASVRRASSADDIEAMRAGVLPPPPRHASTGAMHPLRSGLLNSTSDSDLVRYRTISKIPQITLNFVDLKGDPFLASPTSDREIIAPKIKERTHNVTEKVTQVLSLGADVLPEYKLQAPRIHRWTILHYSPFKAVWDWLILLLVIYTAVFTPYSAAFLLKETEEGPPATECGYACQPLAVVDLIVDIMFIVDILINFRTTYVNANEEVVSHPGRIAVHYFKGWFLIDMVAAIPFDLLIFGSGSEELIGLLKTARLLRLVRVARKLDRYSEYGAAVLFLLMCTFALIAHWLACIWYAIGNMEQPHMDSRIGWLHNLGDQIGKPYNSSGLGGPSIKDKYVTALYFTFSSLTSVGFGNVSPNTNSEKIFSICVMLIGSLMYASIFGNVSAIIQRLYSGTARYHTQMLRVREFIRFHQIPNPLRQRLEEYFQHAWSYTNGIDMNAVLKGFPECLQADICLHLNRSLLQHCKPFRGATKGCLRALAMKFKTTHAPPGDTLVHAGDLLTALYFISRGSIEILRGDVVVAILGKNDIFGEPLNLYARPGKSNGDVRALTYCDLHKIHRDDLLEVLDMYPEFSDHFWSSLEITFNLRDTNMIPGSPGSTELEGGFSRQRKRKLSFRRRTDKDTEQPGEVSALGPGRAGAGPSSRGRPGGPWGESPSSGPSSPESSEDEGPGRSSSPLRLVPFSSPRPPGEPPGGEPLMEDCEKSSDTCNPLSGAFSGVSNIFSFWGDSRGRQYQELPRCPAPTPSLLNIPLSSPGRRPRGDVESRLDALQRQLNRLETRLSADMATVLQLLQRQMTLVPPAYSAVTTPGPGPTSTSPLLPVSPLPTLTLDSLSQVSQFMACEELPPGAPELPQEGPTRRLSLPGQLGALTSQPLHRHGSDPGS

[19] = tested on: Trypanosoma brucei; test: Antitrypanosomal activity against Trypanosoma brucei Lister 427 bloodstream form assessed as parasite growth inhibition at 50 uM after 72 hrs by SYBR Green assay relative to control; type: functional
[20] = molecular target: CYP2D6 (Homo sapiens, UniProt P10635); test: Inhibition of human microsomal CYP2D6 expressed in baculovirus infected BTI-TN-5B1-4 cells at 10 uM incubated for 30 mins by luciferase assay relative to control; type: ADME; summary of the method: as §1
CYP2D6, sequence (P10635 whole entry): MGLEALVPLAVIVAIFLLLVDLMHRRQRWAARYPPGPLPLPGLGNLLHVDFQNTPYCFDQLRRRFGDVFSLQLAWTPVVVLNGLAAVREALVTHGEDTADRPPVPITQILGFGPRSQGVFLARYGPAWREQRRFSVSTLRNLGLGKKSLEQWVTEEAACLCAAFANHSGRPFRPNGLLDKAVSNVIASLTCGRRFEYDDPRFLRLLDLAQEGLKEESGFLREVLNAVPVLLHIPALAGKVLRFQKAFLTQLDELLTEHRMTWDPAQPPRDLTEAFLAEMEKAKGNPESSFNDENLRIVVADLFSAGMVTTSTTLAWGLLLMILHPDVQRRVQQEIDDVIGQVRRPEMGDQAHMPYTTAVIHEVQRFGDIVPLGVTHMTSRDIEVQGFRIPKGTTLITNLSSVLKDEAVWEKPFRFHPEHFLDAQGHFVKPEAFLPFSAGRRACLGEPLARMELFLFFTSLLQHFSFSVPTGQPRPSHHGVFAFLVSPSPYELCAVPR

Structure (SMILES) | inhibition at 0.5 h, 10 µM [3] | inhibition of growth at 50 µM [4] | inhibition [5] | inhibition at 0.5 h, 10 µM [8] | inhibition at 0.5 h, 10 µM [9] | inhibition [13] | inhibition at 0.75 h, 10 µM [15] | inhibition at 0.5 h, 10 µM [16] | inhibition at 2 h, 10 µM [18] | inhibition at 0.5 h, 10 µM [20] | further results
C/C(=N\NC(N)=S)c1ccc(O)cc1 | -0.75% | 37% | 7.77% | -4.7% | -63.9% | 26.2% | -0.05% | -9.01% | 3.53% | -24.5% | Activity [1]: 87.83%; cytotoxicity at 6 h, 10 µM [2]: 5.9%; viability at 72 h, 100 µM [6]: 72.2%; Activity [7]: 14.83%; viability at 72 h, 50 µM [10]: 90.2%; inhibition of growth at 50 µM [11]: 23.9%; cell growth (% of control) at 48 h, 10 µM [12]: 126%; cell growth (% of control) at 48 h, 10 µM [14]: 101%; PF [17]: 2.25; growth inhibition (GI) [19]: inactive
Cc1ccsc1/C=N/NC(N)=S | 38.3% | 24.9% | 1.75% | -8.16% | -20.7% | inactive | -5.27% | 4.24% | -5.98% | 8.57% | Activity [1]: 34.17%; cytotoxicity at 6 h, 10 µM [2]: 2.15%; viability at 72 h, 100 µM [6]: 76%; Activity [7]: 8.33%; viability at 72 h, 50 µM [10]: 95.8%; inhibition of growth at 50 µM [11]: 8.28%; cell growth (% of control) at 48 h, 10 µM [12]: 91.9%; cell growth (% of control) at 48 h, 10 µM [14]: 85.4%; PF [17]: 1.05; inhibition of growth at 50 µM ([19]; Lister 427, 72 h, read-out: GI): 17.3%
COc1cc(/C=N/NC(N)=S)ccc1O | 7.06% |  | 9.85% | -9.76% | -20.3% | 9.78% | -0.27% | -7.31% | 6.07% | 22.2% | 
Nc1nnc(-c2cccc(-c3ccccc3)c2)s1 |  |  |  |  |  |  |  |  |  |  | growth inhibition (GI) [4]: inactive
COc1ccc(-c2cccc(-c3nnc(N)s3)c2)cc1OC |  | 14.6% |  |  |  |  |  |  |  |  | 
COc1ccccc1-c1nnc(N)s1 |  |  |  |  |  |  |  |  |  |  | growth inhibition (GI) [4]: inactive
COc1ccccc1/C=N/NC(N)=S | 29.6% |  | 9.19% | -23.2% | -52.9% | 5.67% | -16.9% | -19.8% | 5.91% | -8.91% | 
NC(=S)N/N=C/c1ccc(N)cc1 | -1.56% |  | 3.6% | -13.1% | -39.5% | 7.43% | -10.5% | 3.06% | 3.02% | -6.6% | Activity [1]: 73.67%; cytotoxicity at 6 h, 10 µM [2]: -7.54%; growth inhibition (GI) [4]: inactive; viability at 72 h, 100 µM [6]: 74.4%; Activity [7]: 4.33%; viability at 72 h, 50 µM [10]: 125%; inhibition of growth at 50 µM [11]: 38.6%; cell growth (% of control) at 48 h, 10 µM [12]: 125%; cell growth (% of control) at 48 h, 10 µM [14]: 121%; PF [17]: 2.58; growth inhibition (GI) [19]: inactive
COc1cccc(OC)c1-c1nnc(N)s1 |  | 27.1% |  |  |  |  |  |  |  |  | 
Nc1nnc(-c2ccco2)s1 |  |  |  |  |  |  |  |  |  |  | growth inhibition (GI) [4]: inactive
Nc1nnc(-c2ccc(O)c(O)c2)s1 |  | 16.6% |  |  |  |  |  |  |  |  | 
COc1cc(-c2nnc(N)s2)cc(OC)c1OC |  |  |  |  |  |  |  |  |  |  | growth inhibition (GI) [4]: inactive
Nc1nnc(-c2cccc(Br)c2)s1 |  | 41.6% |  |  |  |  |  |  |  |  | 
Nc1nnc(-c2cccc(-c3ccc4c(c3)OCO4)c2)s1 |  |  |  |  |  |  |  |  |  |  | growth inhibition (GI) [4]: inactive
NC(=S)N/N=C/c1ccc(O)cc1 | -5.15% |  | 18.2% | -24.4% | -42.9% | 19.6% | -5.27% | -21.1% | 7.48% | -3.36% | 
Nc1nnc(-c2ccc(-c3ccccc3)cc2)s1 |  | 31.2% |  |  |  |  |  |  |  |  | 
COc1ccc(/C=N/NC(N)=S)cc1OC | -9.14% |  | 20.7% | -24.4% | -30.2% | 20.1% | -7.72% | -19.2% | 4.1% | -20.5% | 
COc1ccc(-c2nnc(N)s2)cc1OC |  | 30.2% |  |  |  |  |  |  |  |  | 
Nc1nnc(-c2ccc(OCc3ccc(Cl)c(Cl)c3)cc2)s1 |  | 14.5% |  |  |  |  |  |  |  |  | 
Nc1nnc(/C=C/c2ccccc2)s1 |  | 82% |  |  |  |  |  |  |  |  | 
NC(=S)N/N=C/c1ccc(O)c(O)c1 | -6.6% |  | 56.5% | -7.74% | -49.1% | 30.7% | -12.2% | -7.51% | 4.17% | -9.48% | 
Nc1nnc(-c2ccc(Cl)c(Cl)c2)s1 |  | 23.4% |  |  |  |  |  |  |  |  | 
